Measured values: ChEMBL document CHEMBL3769318, “The Rational Design of Selective Benzoxazepin Inhibitors of the α-Isoform of Phosphoinositide 3-Kinase Culminating in the Identification of (S)-2-((2-(1-Isopropyl-1H-1,2,4-triazol-5-yl)-5,6-dihydrobenzo[f]imidazo[1,2-d][1,4]oxazepin-9-yl)oxy)propanamide (GDC-0326)” (J Med Chem, 2016)

What was measured:
[1] = target: Phosphatidylinositol 4,5-bisphosphate 3-kinase catalytic subunit alpha isoform (Homo sapiens, UniProt P42336); experiment: Inhibition of recombinant PI3K alpha (unknown origin) using PIP2 as substrate by fluorescence polarization assay; conditions: read-out: Ki(app)
[2] = Antiproliferative activity against human PC3 cells after 4 days by luminescence plate reader method; assay type: functional, cell-based; conditions: PC-3, 96 h
[3] = Antiproliferative activity against human MCF7-neo/Her2 cells after 3 days by luminescence plate reader method; assay type: functional, cell-based; conditions: 72 h
[4] = Clearance in Sprague-Dawley rat at 1 mg/kg, iv; assay type: ADME, organism-based; conditions: in vivo
[5] = Cytotoxicity against human KPL4 cells after 4 days by luminescence plate reader method; assay type: functional, cell-based; conditions: KPL4, 96 h
animal or person [6] = conditions: Homo sapiens, po, 504 h, read-out: TGI
[7] = Clearance in NCR nude mouse at 1 mg/kg, iv; assay type: ADME, organism-based; conditions: in vivo
[8] = Toxicity in nude mouse xenografted with human MCF7-neo/Her2 cells; assay type: organism-based
Outline: (§1)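 Breast cancer xenografts: MCF7-neo/HER2 grown in nude mice, KPL-4 in scid beige mice. Compound given orally once daily for 21 days at 0.78, 1.56, 3.25, 6.25 or 12.5 mg/kg in 0.5% methylcellulose/0.2% Tween-80, versus vehicle-treated mice. Tolerability judged by body weight loss, with under 10% loss as the criterion.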

animal or person [9] = conditions: Homo sapiens, KPL4, po, 504 h, read-out: TGI
Mus musculus [10] = experiment: Volume of distribution at steady state in NCR nude mouse at 1 mg/kg, iv; conditions: in vivo
[11] = Oral bioavailability in NCR nude mouse at 25 mg/kg; assay type: ADME, organism-based; conditions: in vivo
[12] = Plasma protein binding in CD-1 mouse at 5 uM after 4 hrs by LC-MS/MS analysis; assay type: ADME, cell-free; conditions: mouse, 4 h, 5 µM
Outline: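 Equilibrium dialysis of pooled plasma (n ≥ 3) spiked with compound at 5 µM total against PBS pH 7.4, 37 °C, 5% CO2, for 4 h; plasma and buffer concentrations measured by LC-MS/MS; percent unbound calculated as buffer/plasma ×100.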

Mus musculus [13] = organism: Mus musculus; experiment: animal or person; conditions: 1 h, read-out: INH
[14] = Toxicity in SCID beige mouse xenografted with human KPL4 cells; assay type: organism-based; conditions: in vivo; outline: as §1

Phosphatidylinositol 4,5-bisphosphate 3-kinase catalytic subunit alpha isoform, sequence (P42336 whole entry, canonical isoform): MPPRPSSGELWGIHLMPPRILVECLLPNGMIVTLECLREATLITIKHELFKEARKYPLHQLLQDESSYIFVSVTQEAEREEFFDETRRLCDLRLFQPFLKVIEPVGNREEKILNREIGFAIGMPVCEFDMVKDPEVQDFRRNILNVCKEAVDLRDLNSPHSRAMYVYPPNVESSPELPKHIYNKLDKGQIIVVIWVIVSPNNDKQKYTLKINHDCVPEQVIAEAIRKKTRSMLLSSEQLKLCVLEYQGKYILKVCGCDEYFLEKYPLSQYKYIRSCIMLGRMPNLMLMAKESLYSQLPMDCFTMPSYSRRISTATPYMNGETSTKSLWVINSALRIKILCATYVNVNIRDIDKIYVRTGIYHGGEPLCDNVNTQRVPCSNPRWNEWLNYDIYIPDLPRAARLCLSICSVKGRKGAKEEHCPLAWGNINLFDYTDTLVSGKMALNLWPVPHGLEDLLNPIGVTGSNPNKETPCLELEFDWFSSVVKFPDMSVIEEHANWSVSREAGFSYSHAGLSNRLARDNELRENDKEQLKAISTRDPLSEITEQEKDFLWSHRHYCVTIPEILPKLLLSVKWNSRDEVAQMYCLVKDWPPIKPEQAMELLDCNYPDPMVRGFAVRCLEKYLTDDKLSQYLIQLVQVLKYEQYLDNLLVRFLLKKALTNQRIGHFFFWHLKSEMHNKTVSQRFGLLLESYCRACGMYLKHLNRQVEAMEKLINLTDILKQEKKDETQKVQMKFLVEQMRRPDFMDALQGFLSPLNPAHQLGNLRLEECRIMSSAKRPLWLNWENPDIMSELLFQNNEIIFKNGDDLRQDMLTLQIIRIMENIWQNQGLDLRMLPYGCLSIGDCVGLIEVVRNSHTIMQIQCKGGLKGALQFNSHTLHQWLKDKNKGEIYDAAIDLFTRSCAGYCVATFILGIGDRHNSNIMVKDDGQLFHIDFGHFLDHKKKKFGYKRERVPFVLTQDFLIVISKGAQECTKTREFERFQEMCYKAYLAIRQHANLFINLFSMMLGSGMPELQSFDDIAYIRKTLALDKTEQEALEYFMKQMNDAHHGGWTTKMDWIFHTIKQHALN

Compound | Ki [1] [nM] | EC50 [2] [nM] | EC50 [3] [nM] | also measured
COc1cc2c(cn1)-c1nc(-c3ncnn3C(C)C)cn1CCO2 | 3.6 |  |  | 
CC(C)n1ncnc1-c1cn2c(n1)-c1ccc(OCC(N)=O)cc1OCC2 | 0.3 | 200 | 200 | 
CC(C)n1ncnc1-c1cn2c(n1)-c1cnc(N)cc1OCC2 | 1.2 |  |  | 
CC(C)n1ncnc1-c1cn2c(n1)-c1cnc(OC(C)(C)C(N)=O)cc1OCC2 | 3.1 |  |  | 
CC(C)n1ncnc1-c1cn2c(n1)-c1ccc(N3CC[C@H]3C(N)=O)cc1OCC2 | 0.1 | 230 | 50 | 
CC(C)n1ncnc1-c1cn2c(n1)-c1cnc(O[C@@H](C)C(N)=O)cc1OCC2 | 1 |  |  | clearance [4]: 3.72 L/h/kg
CC(C)n1ncnc1-c1cn2c(n1)-c1cnc(N(C)CC(N)=O)cc1OCC2 | 0.2 |  |  | 
Cc1nc(-c2cn3c(n2)-c2ccc(-c4cnn(C(C)(C)C(N)=O)c4)cc2OCC3)n(C(C)C)n1 [TASELISIB] |  |  | 30 | EC50 [5]: 10 nM; inhibition in vivo at 25 mg/kg (animal or person [6]): 116%; clearance [7]: 0.18 L/h/kg; MTD [8]: 25 mg/kg; inhibition in vivo at 25 mg/kg (animal or person [9]): 125%; Vdss (Mus musculus [10]): 0.3 L/kg; bioavailability [11]: 100%; PPB [12]: 97.5%; inhibition in vivo at 25 mg/kg (Mus musculus [13]): 74%; MTD [14]: 25 mg/kg
CC(C)n1ncnc1-c1cn2c(n1)-c1ccc(O[C@H](C)C(N)=O)cc1OCC2 |  | 4600 | 1000 | 
CC(C)n1ncnc1-c1cn2c(n1)-c1ccc(N3CCC[C@H]3C(N)=O)cc1OCC2 | 0.03 | 150 | 10 | clearance [4]: 1.98 L/h/kg
